Measured values of several laboratories.
Each line is one published result; the experiments were not run side by side.
Target: D(2) dopamine receptor (DRD2, Homo sapiens, UniProt P14416)
Concentration: 10 µM

| observed | mode | technique | inhibition [%] | SMILES |
| --- | --- | --- | --- | --- |
| ligand displacement |  |  | -7.81 | NS(=O)(=O)c1cc(NC(=O)Cc2ccccc2)ccc1Oc1cccc(Cl)c1 |
| ligand displacement |  |  | -11.5 | N#Cc1cc(Cn2c(N3CCCC3)nc3ccccc32)ccc1F |
| enzyme activity | inhibitor |  | 42.3 | Cc1ccccc1N1CCN(CCCCN2C(=O)C3CCCN3C2=O)CC1 (centres unmarked) |
| ligand displacement |  | radioligand | 9.5 | COc1cccc(OC[C@@H]2CN(CC(=O)N3CCc4ccccc43)CCO2)c1 |
| enzyme activity | inhibitor |  | 72.6 | COc1ccccc1N1CCN(CCCCN2C(=O)C3CCCCN3C2=O)CC1 (centres unmarked) |
| ligand displacement |  | radioligand | 66.6 | COc1ccc2c(c1)C(=O)N(CCN1CCN(c3ccccc3OC)CC1)C2 |
| ligand displacement |  | radioligand | < 10 | O=C1N=C(N2CCCCN2)S/C1=C\c1ccc(F)cc1O |
| enzyme activity | inhibitor |  | 11.9 | COc1ccc(CCN2C(=O)CC(N3CCN(c4ccc(Cl)cc4)CC3)C2=O)cc1OC (centres unmarked) |
| ligand displacement |  | radioligand | 36.3 | c1cncc(OC[C@H]2CN(CCN3CCc4ccccc43)CCO2)c1 |
| cell-free assay |  |  | 16.1 | CN(C)C(=O)Cn1cc(-c2nc(C3(c4ccc(-c5cnc(N)nc5)cc4)CC3)no2)cn1 |
| ligand displacement |  | radioligand | 15.1 | O=C(CN1CCO[C@H](COc2cccc(Cl)c2)C1)N1CCc2ccccc21 |
| ligand displacement |  |  | 10.6 | CN(C)c1ncnc(-c2ccc3nc(Nc4cc(CN5CCN(C(=O)CC(F)(F)F)CC5)ccn4)[nH]c3c2)c1Cl |
| enzyme activity | inhibitor |  | 46.8 | Cc1c(Cl)cccc1-c1ccc(CNCC(O)c2ccccc2)o1 (centres unmarked) |
| ligand displacement |  |  | 69.8 | CCC(F)(F)c1cc(N2CCC(S(C)(=O)=O)CC2)nc2sc(C(N)=O)c(N)c12 |
| ligand displacement |  | radioligand | 62.7 | Clc1cccc(OC[C@@H]2CN(CCN3CCc4ccccc43)CCO2)c1 |
| enzyme activity | inhibitor |  | 19.5 | Cc1ccccc1OCC(O)CN1CCN(CC(O)COc2ccccc2C)CC1 (centres unmarked) |
| cell-free assay |  |  | -14.4 | Cc1c(C(=O)O)cc(-c2ccc(C3CCNCC3)cc2)c2ccc(-c3ccc(C(F)(F)F)cc3)cc12 |
| ligand displacement |  | radioligand | 26.5 | Cc1ncccc1OC[C@H]1CN(CCN2CCc3ccccc32)CCO1 |
| enzyme activity | inhibitor |  | 33 | COc1cc(C(C)=O)ccc1OCC(O)CN1CCN(c2cc(Cl)ccc2C)CC1 (centres unmarked) |
| cell-free assay |  |  | -29.4 | O=C(c1ccc(F)cc1)N1CC(COc2ccc(Br)cc2)(C(=O)O)C1 |
